These results are taken from ChEMBL document CHEMBL1146335, “Synthesis and biological activation of an ethylene glycol-linked amino acid conjugate of cyclic cidofovir” (Bioorg Med Chem Lett, 2007).

Broadly, the half-life is the time in which the quantity being followed falls by half. What is called IC50 is the concentration at which inhibition is half-maximal. Read a high IC50 as a need for much substance. Broadly, the AUC(0-inf) is total exposure, with the tail of the curve extrapolated. Higher therefore signals high exposure.

A short description of series [1]: Stability in phosphate buffer in pH 4 at 37 degC at 500 uM. The note with it: pH 4, 500 µM. Format: physicochemical. In outline: (§1)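 Compound (500 μM) incubated at 37°C in 50 mM phosphate buffer brought to the stated pH with HCl. Monitored over 3 hours; half-life in hours.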
Series [2] is described as follows: Stability in phosphate buffer in pH 6.5 at 37 degC at 500 uM. Format: physicochemical. The procedure, abridged: as §1
Series [3] is described as follows: Stability in phosphate buffer in pH 3 at 37 degC at 500 uM. Format: physicochemical. As to conditions: pH 3, 500 µM. In outline: as §1
Series [4] can be described thus: Stability in phosphate buffer in pH 5 at 37 degC at 500 uM. Format: physicochemical. As to conditions: pH 5, 500 µM. The procedure, abridged: as §1
A short description of series [5]: (§2) Half life in Caco-2 cells in 37degC at 500 uM. As to conditions: human, Caco-2 cells. Format: ADME, cell-based, Colon. In outline:
(§3)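 Compound exposed at 37°C to homogenates of Caco-2 or HFF cells, or of rat liver or intestine. Samples taken at intervals from 0 to 3 h and analysed by HPLC. Half-life estimated as for the buffer stability study.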

The subject of a further series is KB. The experiment in a line: Cytotoxicity against human KB cells at 100 uM. Format: functional, cell-based. In outline: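 KB cells grown logarithmically for two days with compound, in triplicate. Growth read by spectrophotometric quantitation of crystal violet eluted from stained cells.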
A short description of series [6]: (§4) Half life in HFF cells in 37degC at 500 uM. In kind it is ADME, cell-based. As to conditions: human, HFF cells. The procedure, abridged: as §3
Series [7] is described as follows: Half life in Sprague-Dawley rat intestinal lumen in 37degC at 500 uM. Format: ADME. The procedure, abridged:
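Compound incubated at 37°C in intestinal perfusate from Sprague Dawley rats. Perfusate made by passing buffered solution (pH 6.5) through an isolated intestinal segment. Sampled between 0 and 3 h, analysed by HPLC, half-life estimated.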

Series [8] in a line: (§5) Half life in rat intestine in 37degC at 500 uM. Format: ADME, tissue-based. The note with it: rat intestine. The procedure, abridged: as §3
The subject of a further series is Human betaherpesvirus 5. The experiment in a line: Antiviral activity against HCMV Towne in HFF cells by plaque reduction assay. Format: functional, organism-based. The note with it: Human betaherpesvirus 5, Towne. The procedure, abridged: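 HFF cells in 24-well dishes infected with ~100 p.f.u./cm2 HCMV Towne (plaque-purified isolate Po). After adsorption, compounds (DMSO stocks diluted in growth medium) added at 4–8 concentrations in duplicate.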
A general note: Plaque reduction counts the foci of infection that form in a cell layer.

Series [9] in a line: (§6) Half life in rat liver in 37degC at 500 uM. As to conditions: rat liver. Format: ADME, tissue-based. In outline: as §3
A short description of series [10]: Stability in phosphate buffer in pH 6 at 37 degC at 500 uM. In kind it is physicochemical. The procedure, abridged:
as §1

Series [11] in a line: Stability in phosphate buffer in pH 7 at 37 degC at 500 uM. Format: physicochemical. In outline:
as §1

The next series concerns Rattus norvegicus. The experiment in a line: Bioavailability in rat at 3 mg, iv. In kind it is ADME, organism-based. The note with it: in vivo, in the assay text read “0.1 mg” for “3 mg”. In outline: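 Rat; drug injected directly into the gastrointestinal tract at 3 mg, with a 0.1 mg intravenous reference. Prodrug AUC summed the released cyclic parent and the intact prodrug. Bioavailability = dose-normalized GI AUC ÷ IV AUC, corrected for the IV vs oral dose difference.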

The subject of another series is Caco-2. Described as §2. The note with it: human, caco-2, 500 µM. In kind it is ADME, cell-based, Colon. In outline: as §3
For a further series, the system named is HFF. Described as §4. In kind it is ADME, cell-based. The note with it: human, hff, 500 µM. In outline: as §3
Another series relates to Intestine. The description is as §5. In kind it is ADME, tissue-based. The note with it: in vivo, 500 µM. The procedure, abridged:
as §3

A short description of series [12]: AUC (0 to infinity) in rat at 0.1 mg, iv. As to conditions: plasma. In kind it is ADME, organism-based. The arrangement: dose 0.1 mg, route intravenous, time infinity. In outline:
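Rat; reference compound dosed intravenously at 0.1 mg. Plasma AUC from zero to infinity, dose normalized.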

The next series has as its system Liver. Described as §6. Format: ADME, tissue-based. The note with it: in vivo, 500 µM. In outline:
as §3

Regarding `Nc1ccn(C[C@H]2COP(=O)(OCCOC(=O)C(N)Cc3ccccc3)CO2)c(=O)n1` (some centres undefined), the Stability result in [1], in series [3] and in series [4] was “Stable” in each case. The half-life at 500 µM in series [2] is 3.7 h.

As to `CC(C)C(N)C(=O)OCCOP1(=O)CO[C@@H](Cn2ccc(N)nc2=O)CO1` (some centres undefined), the Stability result in series [1], in series [3] and in [4] was “Stable” in each case. In addition, the half-life at 500 µM in [5] was 0.337 h; in [6] it was 1.17 h; in series [7] (Sprague-Dawley, rat intestinal lumen), 2.36 h; in series [8] it was 0.208 h; in series [9] it was 3.7 min; in series [10] (phosphate buffer, pH 6), 16 h. The molecule further showed a half-life at 500 µM in series [11] (phosphate buffer, pH 7) of 3.5 h. In the series with KB, the Activity entry is “Not toxic”. For the same molecule, the midpoint of inhibition with Human betaherpesvirus 5, the IC50, lay at 0.68 µM.

Turning to `Nc1ccn(C[C@H]2COP(=O)(O)CO2)c(=O)n1` [CYCLIC CIDOFOVIR], the Stability result in [1] is “Stable”; in the series on Caco-2, “Stable”; in the series with HFF, “Stable”; in series [7] (in vivo, 500 µM) it was “Stable”; with Intestine, “Stable”; in series [3], “Stable”. In addition, the Stability entry in the series with Liver was “Stable”; in series [10] (buffer, pH 6, 500 µM), “Stable”; in [4], “Stable”; in [11] (buffer, pH 7, 500 µM), “Stable”. In the series with Rattus norvegicus, the F came out at 100%. The molecule also registered an AUC(0-inf) in series [12] of 472 ng·h/mL.

On to `Nc1nc2c(ncn2COC(CO)CO)c(=O)[nH]1` [GANCICLOVIR], for which, in the series with Human betaherpesvirus 5, 3 µM corresponded to half-maximal inhibition (IC50).
